Source: ChEMBL document CHEMBL2311355, “A class of 5-nitro-2-furancarboxylamides with potent trypanocidal activity against Trypanosoma brucei in vitro” (J Med Chem, 2013)
One block for each molecule: values may come before it.

Columns and labels:
[1] = system: Trypanosoma brucei brucei; assay: Trypanocidal activity against bloodstream form of Trypanosoma brucei brucei 427 after 72 hrs by Alamar blue assay; assay type: functional, organism-based; details: Trypanosoma brucei, 427, 72 h
In short: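 Bloodstream-form T. b. brucei strain 427 grown at 37°C in HMI9 with 10% fetal calf serum and 2.5 µg ml-1 G418, exposed to serially diluted compounds for 72 h. Viability read by Alamar Blue. Four replicates; EC50 ± standard deviation and slope factor from curve fitting.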

[2] = Selectivity index, ratio of EC50 for human HeLa cells to EC50 for bloodstream form of Trypanosoma brucei brucei 427; assay type: toxicity, cell-based; details: read-out: Ratio EC50
HeLa = assay: Cytotoxicity against human HeLa cells after 65 hrs by Alamar blue assay; assay type: cell-based
[3] = Selectivity ratio of EC50 for bloodstream form of nifurtimox-resistant Trypanosoma brucei to EC50 for bloodstream form of wild type Trypanosoma brucei brucei 427; assay type: functional
Trypanosoma brucei [4] = assay: Trypanocidal activity against bloodstream form of nifurtimox-resistant Trypanosoma brucei after 72 hrs by Alamar blue assay; assay type: functional, organism-based
Trypanosoma brucei [5] = assay: Trypanocidal activity against bloodstream form of N-(4-(allyloxy)-3-(trifluoromethyl)phenyl)-5-nitrofuran-2-carboxamide-resistant Trypanosoma brucei after 72 hrs by Alamar blue assay; assay type: functional, organism-based
[6] = Selectivity ratio of EC50 for bloodstream form of N-(4-(allyloxy)-3-(trifluoromethyl)phenyl)-5-nitrofuran-2-carboxamide-resistant Trypanosoma brucei to EC50 for bloodstream form of wild type Trypanosoma brucei brucei 427; assay type: functional
[7] = system: Trypanosoma brucei brucei; assay: Ratio of nifurtimox EC50 to compound EC50 for bloodstream form of wild type Trypanosoma brucei brucei 427; assay type: functional
[8] = system: Trypanosoma brucei rhodesiense; assay: Trypanocidal activity against Trypanosoma brucei rhodesiense Z310 after 72 hrs by Alamar blue assay; assay type: functional, organism-based; details: Z310, 72 h
In short: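 T. b. rhodesiense strain Z310 cultured at 37°C in HMI9 with 10% fetal calf serum, without G418, and exposed to compounds for 72 h. Alamar Blue viability read-out. Four replicates; EC50 ± standard deviation from curve fitting.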

Trypanosoma brucei [9] = assay: Antitrypanosomal activity against trypomastigote form of Trypanosoma brucei; assay type: functional, organism-based
In short: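 Bloodstream-form T. b. brucei strain 427 grown at 37°C in HMI9 with 10% fetal calf serum and 2.5 μg ml-1 G418; viability read by Alamar Blue after 72 h compound exposure. Four replicates, EC50 ± standard deviation and slope factor from curve fitting.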

Structure (SMILES): C=CCOc1ccc(N(CC=C)C(=O)c2ccc([N+](=O)[O-])o2)cc1C(F)(F)F
EC50 [1]: 2200 nM
selectivity ratio [2]: > 9
EC50 (HeLa): > 20 µM

Structure (SMILES): O=C(Nc1ccc(Cl)cc1)c1ccc([N+](=O)[O-])o1
EC50 [1]: 412 nM
selectivity ratio [2]: > 48
EC50 (HeLa): > 20 µM

Structure (SMILES): O=C(NC1CCCCC1)c1ccc([N+](=O)[O-])o1
EC50 [1]: 231 nM
selectivity ratio [2]: > 86
EC50 (HeLa): > 20 µM

Structure (SMILES): C=CCOc1ccc(NC(=O)c2ccc([N+](=O)[O-])o2)cc1C(F)(F)F
EC50 [1]: 2.4 nM
Ratio EC50 [3]: 3
EC50 (Trypanosoma brucei [4]): 7.8 nM
EC50 (Trypanosoma brucei [5]): 29.3 nM
Ratio EC50 [6]: 14
selectivity ratio [2]: > 8330
Ratio EC50 [7]: 1000
EC50 (HeLa): > 20 µM
EC50 [8]: 2.9 nM

Structure (SMILES): O=C(NCc1ccccc1)c1ccc([N+](=O)[O-])o1
EC50 [1]: 27.3 nM
selectivity ratio [2]: > 732
EC50 (HeLa): > 20 µM

Structure (SMILES): COC(=O)c1ccc([N+](=O)[O-])o1
EC50 [1]: 67000 nM
EC50 (HeLa): > 20 µM

Structure (SMILES): CCc1cc(C(N)=O)c(NC(=O)c2n[nH]cc2[N+](=O)[O-])s1
EC50 [1]: > 300000 nM
EC50 (HeLa): > 20 µM

Structure (SMILES): CCOC(=O)c1cc(CC)sc1NC(=O)c1ccco1
EC50 [1]: > 20000 nM
EC50 (HeLa): > 20 µM

Structure (SMILES): O=C(Nc1cccc(Br)c1)c1ccc([N+](=O)[O-])o1
EC50 [1]: 104 nM
selectivity ratio [2]: > 192
EC50 (HeLa): > 20 µM

Structure (SMILES): O=C(NCc1ccccn1)c1ccc([N+](=O)[O-])o1
EC50 [1]: 291 nM
selectivity ratio [2]: > 68
EC50 (HeLa): > 20 µM

Structure (SMILES): COc1ccc(NC(=O)c2ccc([N+](=O)[O-])o2)cc1
EC50 [1]: 76.5 nM
selectivity ratio [2]: > 261
EC50 (HeLa): > 20 µM

Structure (SMILES): Cc1csc(N)c1C(N)=O
EC50 [1]: 65100 nM
EC50 (HeLa): > 20 µM

Structure (SMILES): CCCCNC(=O)c1cc(CC)sc1NC(=O)c1ccc([N+](=O)[O-])o1
EC50 [1]: 336 nM
selectivity ratio [2]: > 60
EC50 (HeLa): > 20 µM

Structure (SMILES): COc1ccc(NC(=O)c2ccc([N+](=O)[O-])o2)cc1C
EC50 [1]: 38 nM
selectivity ratio [2]: > 525
EC50 (HeLa): > 20 µM

Structure (SMILES): CCc1cc(C(N)=O)c(NCc2ccc([N+](=O)[O-])o2)s1
EC50 [1]: 5300 nM
selectivity ratio [2]: > 4
EC50 (HeLa): > 20 µM

Structure (SMILES): COc1ccc(NC(=O)c2ccc([N+](=O)[O-])o2)cc1C(F)(F)F
EC50 [1]: 7.8 nM
selectivity ratio [2]: > 2560
EC50 (HeLa): > 20 µM

Structure (SMILES): O=C(NCc1cccc(C(F)(F)F)c1)c1ccc([N+](=O)[O-])o1
EC50 [1]: 17.4 nM
selectivity ratio [2]: > 1150
EC50 (HeLa): > 20 µM

Structure (SMILES): CCNC(=O)c1cc(CC)sc1NC(=O)c1ccc([N+](=O)[O-])o1
EC50 [1]: 147 nM
selectivity ratio [2]: > 136
EC50 (HeLa): > 20 µM
EC50 [8]: 202 nM

Structure (SMILES): O=C(Nc1ccc(O)c(C(F)(F)F)c1)c1ccc([N+](=O)[O-])o1
EC50 [1]: 2200 nM
selectivity ratio [2]: > 9
EC50 (HeLa): > 20 µM

Structure (SMILES): CCc1cc(C(N)=O)c(NC(=O)c2cccc([N+](=O)[O-])c2)s1
EC50 [1]: 2600 nM
selectivity ratio [2]: > 8
EC50 (HeLa): > 20 µM

Structure (SMILES): N=C(N)c1ccc(OCCCCCOc2ccc(C(=N)N)cc2)cc1 [PENTAMIDINE]
Ratio EC50 [3]: 2
EC50 (Trypanosoma brucei [5]): 1.1 nM

Structure (SMILES): COc1cc(NC(=O)c2ccc([N+](=O)[O-])o2)cc(C(F)(F)F)c1
EC50 [1]: 26.6 nM
selectivity ratio [2]: > 752
EC50 (HeLa): > 20 µM

Structure (SMILES): CCc1cc(C(N)=O)c(NC(=O)c2ccc([N+](=O)[O-])cc2)s1
EC50 [1]: > 20000 nM
EC50 (HeLa): > 20 µM

Structure (SMILES): CCc1cc(C(N)=O)c(NC(=O)c2ccc([N+](=O)[O-])o2)s1
EC50 [1]: 17.3 nM
selectivity ratio [2]: > 1160
EC50 (HeLa): > 20 µM
EC50 [8]: 23.1 nM

Structure (SMILES): O=C(Nc1cc(C(F)(F)F)cc(C(F)(F)F)c1)c1ccc([N+](=O)[O-])o1
EC50 [1]: 128 nM
selectivity ratio [2]: > 78
EC50 (HeLa): > 10 µM

Structure (SMILES): Nc1nc(N)nc(Nc2ccc([As]3SCC(CO)S3)cc2)n1 (stereo not given) [MELARSOPROL]
EC50 [8]: 7.8 nM

Structure (SMILES): O=C(Nc1ccc(C(F)(F)F)cc1)c1ccc([N+](=O)[O-])o1
EC50 [1]: 126 nM
selectivity ratio [2]: > 158
EC50 (HeLa): > 20 µM
EC50 [8]: 159 nM

Structure (SMILES): CCOC(=O)c1cc(CC)sc1NC(=O)c1ccc([N+](=O)[O-])o1
EC50 [1]: 31.3 nM
selectivity ratio [2]: > 640
Ratio EC50 [7]: 100
EC50 (HeLa): > 20 µM
EC50 [8]: 44.2 nM

Structure (SMILES): C=CCOc1ccc(NC(=O)c2ccc([N+](=O)[O-])o2)cc1
EC50 [1]: 7.73 nM
selectivity ratio [2]: > 258
EC50 (HeLa): > 20 µM

Structure (SMILES): CC1CS(=O)(=O)CCN1/N=C/c1ccc([N+](=O)[O-])o1 (stereo not given) [NIFURTIMOX]
EC50 (Trypanosoma brucei [5]): 7300 nM
Ratio EC50 [6]: 3
selectivity ratio [2]: 38
EC50 (HeLa): 91.2 µM
EC50 [8]: 1710 nM

Structure (SMILES): CCCCOC(=O)c1cc(CC)sc1NC(=O)c1ccc([N+](=O)[O-])o1
EC50 [1]: 32.6 nM
selectivity ratio [2]: > 625
EC50 (HeLa): > 20 µM

Structure (SMILES): CCOC(=O)c1ccsc1NC(=O)c1ccc([N+](=O)[O-])o1
EC50 [1]: 72.3 nM
selectivity ratio [2]: > 278
EC50 (HeLa): > 20 µM

Structure (SMILES): CCCCc1cc(C(=O)OCC)c(NC(=O)c2ccc([N+](=O)[O-])o2)s1
EC50 [1]: 125 nM
selectivity ratio [2]: > 160
EC50 (HeLa): > 20 µM

Structure (SMILES): O=C(Nc1cccs1)c1ccc([N+](=O)[O-])o1
EC50 [1]: 62.6 nM
selectivity ratio [2]: > 322
EC50 (HeLa): > 20 µM

Structure (SMILES): O=[N+]([O-])c1ccc(CNc2ccccc2)o1
EC50 [1]: 113000 nM
EC50 (HeLa): > 20 µM

Structure (SMILES): O=C(Nc1ccccc1)c1ccc([N+](=O)[O-])o1
EC50 [1]: 28.1 nM
selectivity ratio [2]: > 710
EC50 (HeLa): > 20 µM

Structure (SMILES): CCc1cc(C(N)=O)c(NC(=O)c2ccccc2[N+](=O)[O-])s1
EC50 [1]: 26100 nM
EC50 (HeLa): > 20 µM

Structure (SMILES): CCc1cc(C(=O)O)c(NC(=O)c2ccc([N+](=O)[O-])o2)s1
EC50 [1]: 959 nM
EC50 (HeLa): > 20 µM

Structure (SMILES): CCc1cc(C(=O)NCCO)c(NC(=O)c2ccc([N+](=O)[O-])o2)s1
EC50 [1]: 79.6 nM
selectivity ratio [2]: > 253
EC50 (HeLa): > 20 µM

Structure (SMILES): CCc1cc(C(N)=O)c(N)s1
EC50 [1]: 32600 nM
EC50 (HeLa): > 20 µM

Structure (SMILES): COc1cccc(NC(=O)c2ccc([N+](=O)[O-])o2)c1
EC50 [1]: 58.6 nM
selectivity ratio [2]: > 345
EC50 (HeLa): > 20 µM

Structure (SMILES): O=C(Nc1ccc(O)cc1)c1ccc([N+](=O)[O-])o1
EC50 [1]: 394 nM
selectivity ratio [2]: > 50
EC50 (HeLa): > 20 µM

EC50 (Trypanosoma brucei [9]): 130 nM
Structure (SMILES): O=C(NNC(=O)c1ccc([N+](=O)[O-])o1)c1ccc2ccccc2c1

Structure (SMILES): O=C(Nc1cccc(C(F)(F)F)c1)c1ccc([N+](=O)[O-])o1
EC50 [1]: 4.69 nM
selectivity ratio [2]: > 4450
EC50 (HeLa): > 20 µM
EC50 [8]: 9.4 nM

Structure (SMILES): COC(=O)c1ccc(NC(=O)c2ccc([N+](=O)[O-])o2)cc1
EC50 [1]: 680 nM
selectivity ratio [2]: > 29
EC50 (HeLa): > 20 µM

Structure (SMILES): CCc1cc(C(=O)OC)c(NC(=O)c2ccc([N+](=O)[O-])o2)s1
EC50 [1]: 21 nM
selectivity ratio [2]: > 950
EC50 (HeLa): > 20 µM

Structure (SMILES): O=C(Nc1ccccc1)c1ccco1
EC50 [1]: > 20000 nM
EC50 (HeLa): > 20 µM
